One block for each compound: values may come before it. Activity calls are given as the source filed them. The calls are words filed in the database; no cut-off is given here.
How the values were obtained:
Rattus norvegicus [1] = assay: In-vivo inhibition of MAO in rat assessed as 5-hydroxytryptamine level in brain at 20 mg/kg/day, po administered for 1 week measured post last dose by HPLC method (reference value: 0.211 +/- 0.03 ng/mg); type: functional
Rattus norvegicus [2] = assay: In-vivo inhibition of MAO in rat assessed as norepinephrine level in brain at 20 mg/kg/day, po administered for 1 week measured post last dose by HPLC method (reference value: 1.438 +/- 0.054 ng/mg); type: functional
Rattus norvegicus [3] = assay: In-vivo inhibition of MAO in rat assessed as dopamine level in brain at 20 mg/kg/day, po administered for 1 week measured post last dose by HPLC method (reference value: 0.459 +/- 0.07 ng/mg); type: functional
Rattus norvegicus [4] = assay: In-vivo inhibition of MAO in rat assessed as 5-hydroxytryptamine level in plasma at 20 mg/kg/day, po administered for 1 week measured post last dose by HPLC method (reference value: 67.4 +/- 5.9 ng/ml); type: functional
Rattus norvegicus [5] = assay: In-vivo inhibition of MAO in rat assessed as norepinephrine level in plasma at 20 mg/kg/day, po administered for 1 week measured post last dose by HPLC method (reference value: 200 +/- 13.2 ng/ml); type: functional
Rattus norvegicus [6] = assay: In-vivo inhibition of MAO in rat assessed as dopamine level in plasma at 20 mg/kg/day, po administered for 1 week measured post last dose by HPLC method (reference value: 121.3 +/- 10.1 ng/ml); type: functional
[7] = Acute toxicity in po dosed rat; type: organism-based; conditions: in vivo
Rattus norvegicus [8] = assay: In-vivo inhibition of MAOB in rat plasma at 20 mg/kg/day, po administered for 1 week measured post last dose; type: functional, organism-based
Rattus norvegicus [9] = assay: In-vivo inhibition of MAOB in rat brain at 20 mg/kg/day, po administered for 1 week measured post last dose; type: functional, organism-based
Rattus norvegicus [10] = assay: In-vivo inhibition of MAOA in rat plasma at 20 mg/kg/day, po administered for 1 week measured post last dose; type: functional, organism-based
Rattus norvegicus [11] = assay: In-vivo inhibition of MAOA in rat brain at 20 mg/kg/day, po administered for 1 week measured post last dose; type: functional, organism-based
[12] = target: T1, Amine oxidase [flavin-containing] B (Rattus norvegicus, UniProt P19643); assay: Inhibition of rat MAOB using benzylamine as substrate pretreated for 1200 secs followed by substrate addition and measured after 3600 secs
T1 sequence (P19643 whole entry): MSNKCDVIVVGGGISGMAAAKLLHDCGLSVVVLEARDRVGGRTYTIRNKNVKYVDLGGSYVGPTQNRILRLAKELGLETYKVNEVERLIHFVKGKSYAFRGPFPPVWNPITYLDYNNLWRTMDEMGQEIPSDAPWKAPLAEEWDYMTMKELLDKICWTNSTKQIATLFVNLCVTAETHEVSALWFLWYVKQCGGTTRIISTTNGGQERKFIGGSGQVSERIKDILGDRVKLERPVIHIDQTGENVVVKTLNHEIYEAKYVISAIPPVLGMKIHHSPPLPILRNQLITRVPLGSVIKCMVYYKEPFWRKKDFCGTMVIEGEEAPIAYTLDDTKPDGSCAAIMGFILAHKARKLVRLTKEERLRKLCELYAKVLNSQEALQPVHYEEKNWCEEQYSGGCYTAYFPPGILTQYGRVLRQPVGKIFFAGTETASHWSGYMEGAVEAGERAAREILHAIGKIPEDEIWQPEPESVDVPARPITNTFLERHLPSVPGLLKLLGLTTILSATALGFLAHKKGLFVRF
Procedure, shortened: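 Enzyme: liver mitochondrial MAO prepared by sucrose differential centrifugation and held in 100 mmol/L K-phosphate pH 7.9. Inhibitor pre-incubated with enzyme 1200 s at 37 °C, 5% CO2. Benzylamine was added (final 2 mmol/L; MAO final 0.15 mg/mL) and reacted 3600 s. Stopped with 10% perchloric acid. Benzaldehyde extracted into cyclohexane and read at A240. DMSO blank.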

[13] = target: T2, Amine oxidase [flavin-containing] A (Rattus norvegicus, UniProt P21396); assay: Inhibition of rat MAOA using 5-hydroxytryptamine as substrate pretreated for 1200 secs followed by substrate addition and measured after 3600 secs
T2 sequence (P21396 whole entry): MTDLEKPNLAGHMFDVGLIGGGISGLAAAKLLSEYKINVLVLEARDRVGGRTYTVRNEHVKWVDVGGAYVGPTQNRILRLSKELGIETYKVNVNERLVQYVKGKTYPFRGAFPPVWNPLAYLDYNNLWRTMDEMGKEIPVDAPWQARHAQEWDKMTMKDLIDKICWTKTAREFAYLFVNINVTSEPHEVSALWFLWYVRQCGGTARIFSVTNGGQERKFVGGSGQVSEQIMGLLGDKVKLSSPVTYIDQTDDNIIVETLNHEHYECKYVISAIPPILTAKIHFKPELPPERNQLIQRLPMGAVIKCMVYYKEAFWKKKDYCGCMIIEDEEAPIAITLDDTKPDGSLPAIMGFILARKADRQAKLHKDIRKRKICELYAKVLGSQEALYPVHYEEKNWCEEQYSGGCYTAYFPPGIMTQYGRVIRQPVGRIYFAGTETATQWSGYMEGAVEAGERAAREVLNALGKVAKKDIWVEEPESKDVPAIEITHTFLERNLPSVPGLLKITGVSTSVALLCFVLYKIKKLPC

Structure (SMILES): O=C(NCO)c1ccc(Cl)cn1
Activity (Rattus norvegicus [1]): 0.469 ng/mg
Activity (Rattus norvegicus [2]): 4.12 ng/mg
Activity (Rattus norvegicus [3]): 0.667 ng/mg
Activity (Rattus norvegicus [4]): 100.6 ng/mL
Activity (Rattus norvegicus [5]): 569.2 ng/mL
Activity (Rattus norvegicus [6]): 201.3 ng/mL
LD50 [7]: 3000 mg/kg
inhibition (Rattus norvegicus [8]): Active
inhibition (Rattus norvegicus [9]): Active

Structure (SMILES): NCCNC(=O)c1ccc(Cl)cc1
Activity (Rattus norvegicus [1]): 0.613 ng/mg
Activity (Rattus norvegicus [2]): 3.13 ng/mg
Activity (Rattus norvegicus [3]): 1.21 ng/mg
Activity (Rattus norvegicus [4]): 150.4 ng/mL
Activity (Rattus norvegicus [5]): 440.4 ng/mL
Activity (Rattus norvegicus [6]): 307.5 ng/mL
LD50 [7]: 2810 mg/kg
inhibition (Rattus norvegicus [10]): Active
inhibition (Rattus norvegicus [11]): Active

Structure (SMILES): O=C(NCCO)c1ccc(Cl)cn1
Activity (Rattus norvegicus [1]): 0.515 ng/mg
Activity (Rattus norvegicus [2]): 4.99 ng/mg
Activity (Rattus norvegicus [3]): 0.768 ng/mg
Activity (Rattus norvegicus [4]): 116.4 ng/mL
Activity (Rattus norvegicus [5]): 628.3 ng/mL
Activity (Rattus norvegicus [6]): 211.6 ng/mL
LD50 [7]: 3060 mg/kg
inhibition (Rattus norvegicus [8]): Active
inhibition (Rattus norvegicus [9]): Active

IC50 [12]: 783 µM
Structure (SMILES): O=C(NCCN1CCOCC1)c1ccc(Cl)cc1 [MOCLOBEMIDE]

Structure (SMILES): O=C(NCO)c1ccc(Cl)cc1
Activity (Rattus norvegicus [1]): 0.545 ng/mg
IC50 [13]: 7.49 µM
IC50 [12]: 1440 µM
Activity (Rattus norvegicus [2]): 2.64 ng/mg
Activity (Rattus norvegicus [3]): 0.832 ng/mg
Activity (Rattus norvegicus [4]): 123.2 ng/mL
Activity (Rattus norvegicus [5]): 436.9 ng/mL
Activity (Rattus norvegicus [6]): 231.1 ng/mL
LD50 [7]: 3000 mg/kg
inhibition (Rattus norvegicus [10]): Active
inhibition (Rattus norvegicus [11]): Active

Structure (SMILES): O=C(NCCO)c1ccc(Cl)cc1
Activity (Rattus norvegicus [1]): 0.753 ng/mg
Activity (Rattus norvegicus [2]): 3.73 ng/mg
Activity (Rattus norvegicus [3]): 1.51 ng/mg
Activity (Rattus norvegicus [4]): 214.8 ng/mL
Activity (Rattus norvegicus [5]): 452.7 ng/mL
Activity (Rattus norvegicus [6]): 379.4 ng/mL
LD50 [7]: 3090 mg/kg
inhibition (Rattus norvegicus [10]): Active
inhibition (Rattus norvegicus [11]): Active

IC50 [13]: 790 µM
IC50 [12]: 24.8 µM
Structure (SMILES): O=C(NCCBr)c1ccc(Cl)cn1

IC50 [13]: 24.5 µM
IC50 [12]: 1610 µM
Structure (SMILES): NCCCNC(=O)c1ccc(Cl)cc1

IC50 [13]: 26.8 µM
IC50 [12]: 895 µM
Structure (SMILES): O=C(NCCBr)c1ccc(Cl)cc1

Structure (SMILES): NCCNC(=O)c1ccc(Cl)cn1 [LAZABEMIDE]
LD50 [7]: 1000 to 2000 mg/kg

From ChEMBL document CHEMBL4229548, “Design, synthesis and biological evaluation of lazabemide derivatives as inhibitors of monoamine oxidase” (Bioorg Med Chem, 2018)
